Calls of active or inactive are those of the source. The rule behind the calls is not given here.
Assays:
Rattus norvegicus [1] = assay: Anticonvulsant activity in ip dosed Sprague-Dawley albino rat assessed as protection against pilocarpine-induced status epilepticus after 0.5 hrs; type: functional
Procedure, shortened: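 Pilocarpine status epilepticus model in rats. Number and severity of convulsive seizures were observed behaviourally.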

Mus musculus [2] = assay: Anticonvulsant activity in albino CF1 mouse assessed as protection against subcutaneous metrazol-induced seizures at 30 mg/kg, ip after 0.5 hrs; type: functional, organism-based; design: dose 30 mg/kg
Procedure, shortened: (§1)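 Mice dosed ip at 30, 100 or 300 mg/kg, then tested 0.5 h and 4 h after administration in the MES or scMet test. Protection was recorded as animals protected over animals tested. Neurotoxicity was recorded as motor impairment or sedation, as animals affected over animals tested.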

Mus musculus [3] = assay: Anticonvulsant activity in albino CF1 mouse assessed as protection against subcutaneous metrazol-induced seizures at 30 mg/kg, ip after 4 hrs; type: functional, organism-based; design: dose 30 mg/kg; procedure, shortened: as §1
Mus musculus [4] = assay: Anticonvulsant activity in albino CF1 mouse assessed as protection against maximal electroshock-induced seizures at 30 mg/kg, ip after 0.5 hrs; type: functional, organism-based; design: dose 30 mg/kg; procedure, shortened: as §1
Mus musculus [5] = assay: Anticonvulsant activity in albino CF1 mouse assessed as protection against maximal electroshock-induced seizures at 100 mg/kg, ip after 0.5 hrs; type: functional, organism-based; design: dose 100 mg/kg; procedure, shortened: as §1
Mus musculus [6] = assay: Neurotoxicity in albino CF1 mouse assessed as minimal motor impairment at 30 mg/kg, ip after 0.5 hrs by rotarod test; type: toxicity, organism-based; design: dose 30 mg/kg, route intraperitoneal; conditions: in vivo; procedure, shortened: as §1
Mus musculus [7] = assay: Neurotoxicity in albino CF1 mouse assessed as minimal motor impairment at 100 mg/kg, ip after 0.5 hrs by rotarod test; type: toxicity, organism-based; design: dose 100 mg/kg, route intraperitoneal; conditions: in vivo; procedure, shortened: as §1
Mus musculus [8] = assay: Neurotoxicity in albino CF1 mouse assessed as minimal motor impairment at 300 mg/kg, ip after 0.5 hrs by rotarod test; type: toxicity, organism-based; design: dose 300 mg/kg, route intraperitoneal; conditions: in vivo; procedure, shortened: as §1
Rattus norvegicus [9] = assay: Neurotoxicity in pilocarpine-induced status epilepticus Sprague-Dawley albino rat model assessed as minimal motor impairment at 100 mg/kg, ip after 0.25 hr by rotarod test; type: toxicity, organism-based; design: dose 100 mg/kg, route intraperitoneal; conditions: in vivo
Rattus norvegicus [10] = assay: Neurotoxicity in pilocarpine-induced status epilepticus Sprague-Dawley albino rat model assessed as minimal motor impairment at 300 mg/kg, ip after 0.25 hr by rotarod test; type: toxicity, organism-based; design: dose 300 mg/kg, route intraperitoneal; conditions: in vivo
Procedure, shortened: (§2)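 Rat pilocarpine status epilepticus model: test carbamate given at 0 or 30 min after the first observed Racine stage 3 motor seizure, which marks SE onset. Neurotoxicity was scored within the same model.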

Rattus norvegicus [11] = assay: Neurotoxicity in pilocarpine-induced status epilepticus Sprague-Dawley albino rat model assessed as minimal motor impairment at 100 mg/kg, ip after 0.5 hrs by rotarod test; type: toxicity, organism-based; design: dose 100 mg/kg, route intraperitoneal; conditions: in vivo
Rattus norvegicus [12] = assay: Neurotoxicity in pilocarpine-induced status epilepticus Sprague-Dawley albino rat model assessed as minimal motor impairment at 300 mg/kg, ip after 0.5 hrs by rotarod test; type: toxicity, organism-based; design: dose 300 mg/kg, route intraperitoneal; conditions: in vivo; procedure, shortened: as §2
Rattus norvegicus [13] = assay: Neurotoxicity in pilocarpine-induced status epilepticus Sprague-Dawley albino rat model assessed as minimal motor impairment at 100 mg/kg, ip after 1 hr by rotarod test; type: toxicity, organism-based; design: dose 100 mg/kg, route intraperitoneal; conditions: in vivo
Rattus norvegicus [14] = assay: Neurotoxicity in pilocarpine-induced status epilepticus Sprague-Dawley albino rat model assessed as minimal motor impairment at 300 mg/kg, ip after 1 hr by rotarod test; type: toxicity, organism-based; design: dose 300 mg/kg, route intraperitoneal; conditions: in vivo; procedure, shortened: as §2
Rattus norvegicus [15] = assay: Neurotoxicity in pilocarpine-induced status epilepticus Sprague-Dawley albino rat model assessed as minimal motor impairment at 100 mg/kg, ip after 2 hrs by rotarod test; type: toxicity, organism-based; design: dose 100 mg/kg, route intraperitoneal; conditions: in vivo
Rattus norvegicus [16] = assay: Neurotoxicity in pilocarpine-induced status epilepticus Sprague-Dawley albino rat model assessed as minimal motor impairment at 300 mg/kg, ip after 2 hrs by rotarod test; type: toxicity, organism-based; design: dose 300 mg/kg, route intraperitoneal; conditions: in vivo; procedure, shortened: as §2
Rattus norvegicus [17] = assay: Neurotoxicity in pilocarpine-induced status epilepticus Sprague-Dawley albino rat model assessed as minimal motor impairment at 100 mg/kg, ip after 4 hrs by rotarod test; type: toxicity, organism-based; design: dose 100 mg/kg, route intraperitoneal; conditions: in vivo
Rattus norvegicus [18] = assay: Neurotoxicity in pilocarpine-induced status epilepticus Sprague-Dawley albino rat model assessed as minimal motor impairment at 300 mg/kg, ip after 4 hrs by rotarod test; type: toxicity, organism-based; design: dose 300 mg/kg, route intraperitoneal; conditions: in vivo; procedure, shortened: as §2
Mus musculus [19] = assay: Anticonvulsant activity in albino CF1 mouse assessed as protection against subcutaneous metrazol-induced seizures at 100 mg/kg, ip after 0.5 hrs; type: functional, organism-based; design: dose 100 mg/kg; procedure, shortened: as §1
Mus musculus [20] = assay: Anticonvulsant activity in albino CF1 mouse assessed as protection against subcutaneous metrazol-induced seizures at 300 mg/kg, ip after 0.5 hrs; type: functional, organism-based; design: dose 300 mg/kg; procedure, shortened: as §1
Mus musculus [21] = assay: Anticonvulsant activity in albino CF1 mouse assessed as protection against subcutaneous metrazol-induced seizures at 100 mg/kg, ip after 4 hrs; type: functional, organism-based; design: dose 100 mg/kg; procedure, shortened: as §1
Mus musculus [22] = assay: Anticonvulsant activity in albino CF1 mouse assessed as protection against subcutaneous metrazol-induced seizures at 300 mg/kg, ip after 4 hrs; type: functional, organism-based; design: dose 300 mg/kg; procedure, shortened: as §1
Mus musculus [23] = assay: Anticonvulsant activity in albino CF1 mouse assessed as protection against maximal electroshock-induced seizures at 300 mg/kg, ip after 0.5 hrs; type: functional, organism-based; design: dose 300 mg/kg; procedure, shortened: as §1
Mus musculus [24] = assay: Anticonvulsant activity in albino CF1 mouse assessed as protection against maximal electroshock-induced seizures at 30 mg/kg, ip after 4 hrs; type: functional, organism-based; design: dose 30 mg/kg; procedure, shortened: as §1
Mus musculus [25] = assay: Anticonvulsant activity in albino CF1 mouse assessed as protection against maximal electroshock-induced seizures at 100 mg/kg, ip after 4 hrs; type: functional, organism-based; design: dose 100 mg/kg; procedure, shortened: as §1
Mus musculus [26] = assay: Anticonvulsant activity in albino CF1 mouse assessed as protection against maximal electroshock-induced seizures at 300 mg/kg, ip after 4 hrs; type: functional, organism-based; design: dose 300 mg/kg; procedure, shortened: as §1
Mus musculus [27] = assay: Neurotoxicity in albino CF1 mouse assessed as minimal motor impairment at 30 mg/kg, ip after 4 hrs by rotarod test; type: toxicity, organism-based; design: dose 30 mg/kg, route intraperitoneal; conditions: in vivo; procedure, shortened: as §1
Mus musculus [28] = assay: Neurotoxicity in albino CF1 mouse assessed as minimal motor impairment at 100 mg/kg, ip after 4 hrs by rotarod test; type: toxicity, organism-based; design: dose 100 mg/kg, route intraperitoneal; conditions: in vivo; procedure, shortened: as §1
Mus musculus [29] = assay: Neurotoxicity in albino CF1 mouse assessed as minimal motor impairment at 300 mg/kg, ip after 4 hrs by rotarod test; type: toxicity, organism-based; design: dose 300 mg/kg, route intraperitoneal; conditions: in vivo; procedure, shortened: as §1
Rattus norvegicus [30] = assay: Anticonvulsant activity in Sprague-Dawley albino rat assessed as protection against maximal electroshock-induced seizures at 30 mg/kg, po after 30 mins; type: functional, organism-based; design: dose 30 mg/kg
Procedure, shortened: (§3)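 Rats dosed orally. Anti-MES protection was scored as animals protected over animals tested at each time after dosing. Neurotoxicity was scored as motor impairment or sedation, as animals affected over animals tested.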

Rattus norvegicus [31] = assay: Anticonvulsant activity in Sprague-Dawley albino rat assessed as protection against maximal electroshock-induced seizures at 30 mg/kg, po after 1 hr; type: functional, organism-based; design: dose 30 mg/kg; procedure, shortened: as §3
Rattus norvegicus [32] = assay: Anticonvulsant activity in Sprague-Dawley albino rat assessed as protection against maximal electroshock-induced seizures at 30 mg/kg, po after 2 hrs; type: functional, organism-based; design: dose 30 mg/kg; procedure, shortened: as §3
Rattus norvegicus [33] = assay: Anticonvulsant activity in Sprague-Dawley albino rat assessed as protection against maximal electroshock-induced seizures at 30 mg/kg, po after 4 hrs; type: functional, organism-based; design: dose 30 mg/kg; procedure, shortened: as §3
Rattus norvegicus [34] = assay: Neurotoxicity in Sprague-Dawley albino rat assessed as minimal motor impairment at 30 mg/kg, po by rotarod test; type: toxicity, organism-based; design: dose 30 mg/kg, route oral; conditions: in vivo; procedure, shortened: as §3

Row | SMILES | ED50 (Rattus norvegicus [1]) [mg/kg] | Activity (Mus musculus [2]) | Activity (Mus musculus [3]) | Activity (Mus musculus [4]) | Activity (Mus musculus [5]) | Activity (Mus musculus [6]) | Activity (Mus musculus [7]) | Activity (Mus musculus [8]) | Activity (Rattus norvegicus [9]) | Activity (Rattus norvegicus [10]) | Activity (Rattus norvegicus [11]) | Activity (Rattus norvegicus [12]) | Activity (Rattus norvegicus [13]) | Activity (Rattus norvegicus [14]) | Activity (Rattus norvegicus [15]) | Activity (Rattus norvegicus [16]) | Activity (Rattus norvegicus [17]) | Activity (Rattus norvegicus [18]) | Activity (Mus musculus [19]) | Activity (Mus musculus [20]) | also measured
1 | NC(=O)N1c2ccccc2C=Cc2ccccc21 [CARBAMAZEPINE] | 50 | – | – | – | – | – | – | – | – | – | – | – | – | – | – | – | – | – | – | – | –
2 | CC(C)(C)CCOC(N)=O | – | inactive | inactive | Active | Active | Toxic | Toxic | Toxic | Non-toxic | Toxic | Non-toxic | Toxic | Non-toxic | Non-toxic | Non-toxic | Non-toxic | Non-toxic | Non-toxic | – | – | –
3 | CCCC(C(N)=O)C(C)CC (stereo not drawn) | 84 | – | – | – | – | – | – | – | – | – | – | – | – | – | – | – | – | – | – | – | –
4 | CCCC(CCC)COC(=O)NC1CCCCC1 | – | inactive | inactive | inactive | inactive | Non-toxic | – | – | – | – | – | – | – | – | – | – | – | – | inactive | inactive | Activity (Mus musculus [21]): inactive; Activity (Mus musculus [22]): inactive; Activity (Mus musculus [23]): inactive; Activity (Mus musculus [24]): inactive; Activity (Mus musculus [25]): inactive; Activity (Mus musculus [26]): inactive; Activity (Mus musculus [27]): Non-toxic; Activity (Mus musculus [28]): Non-toxic; Activity (Mus musculus [29]): Non-toxic
5 | CCCCC(CC)COC(N)=O (racemic) | – | inactive | inactive | inactive | Active | Non-toxic | Non-toxic | Toxic | Non-toxic | Toxic | Non-toxic | Toxic | Non-toxic | Toxic | Non-toxic | Toxic | Non-toxic | Toxic | inactive | Active | Activity (Mus musculus [21]): inactive; Activity (Mus musculus [22]): inactive; Activity (Mus musculus [23]): Active; Activity (Mus musculus [24]): inactive; Activity (Mus musculus [25]): inactive; Activity (Mus musculus [26]): Active; Activity (Mus musculus [27]): Non-toxic; Activity (Mus musculus [28]): Non-toxic; Activity (Mus musculus [29]): Non-toxic; Activity (Rattus norvegicus [30]): inactive; Activity (Rattus norvegicus [31]): inactive; Activity (Rattus norvegicus [32]): inactive; Activity (Rattus norvegicus [33]): inactive; Activity (Rattus norvegicus [34]): Non-toxic

— ChEMBL document CHEMBL2086252, “Syntheses and evaluation of anticonvulsant activity of novel branched alkyl carbamates” (J Med Chem, 2012)
